From ChEMBL document CHEMBL3997850 (ACS Med Chem Lett, 2017) come the findings set out here.

Activity calls are given as the source filed them.

Series [1] deals with T1, Indoleamine 2,3-dioxygenase 1 (Homo sapiens, UniProt P14902). The series is described as follows: Inhibition of IDO1 in IFN-gamma-stimulated human HeLa cells assessed as decrease in kynurenine levels after 48 hrs. Format: cell-based.
The subject of series [2] is Liver. The series is described as follows: Intrinsic clearance in rat hepatic S9 fraction at 5 uM in presence of UDPGA/NADPH measured over 30 mins by LC/MS analysis. The series is classed as ADME, tissue-based. The following applies: s9, 0.5 h. An outline of the steps: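 Rat hepatic S9 (2 mg/mL protein) with compound 5 µM, 50 mM Tris-HCl pH 7.5, 8 mM MgCl2, 2 mM NADPH, 2 mM UDPGA, 12.7 µM alamethicin, 37 °C. Reaction started with S9. Aliquots taken over 0–30 min, quenched with acetonitrile, analyzed by LC/MS.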

A short description of series [3]: Permeability across apical to basolateral side in human Caco2 cells at 50 uM after 120 mins by LC/MS analysis. The series is classed as ADME, cell-based. The conditions noted are these: Caco-2, read-out: permeability. An outline of the steps:
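Caco-2 cells (passages 21–45) seeded at 4,000/well on PET transwell filters and used 21–26 days after seeding. Monolayers accepted at TEER ≥300 Ω·cm² and run in Hank's balanced salt solution. After 120 min incubation, receiver-side sample taken, acetonitrile-precipitated, quantified by LC/MS.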
(Passage across Caco-2 layers is used to estimate intestinal permeability.)

The next series relates to Plasma. The series is described as follows: Fraction unbound in human plasma after 2 hrs by equilibrium dialysis method. The series is classed as ADME, cell-free. An outline of the steps: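 Equilibrium dialysis of human plasma (1 mL) containing compound against 1 mL 0.133 M phosphate buffer pH 7.4. Membrane cut-off 10,000 Da, teflon cells rotated at 12 rpm for 2 h at 37 °C. Recovered volumes weighed and matrix-matched 1:1. Acetonitrile precipitation, LC/MS/MS of both sides.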
A general note: In equilibrium dialysis only unbound substance equilibrates across the membrane.

The target of series [4] is T1, Indoleamine 2,3-dioxygenase 1. The series can be described thus: Inhibition of human N-terminal His-tagged IDO1 expressed in Escherichia coli using D-Trp as substrate.
Series [5] relates to Liver. The series is described as follows: Intrinsic clearance in rat hepatic S9 fraction at 5 uM in presence of UDPGA measured over 30 mins by LC/MS analysis. Format: ADME. The following applies: s9, 0.5 h.
Series [6] concerns CT26. The series is described as follows: Antitumor activity against mouse CT26 cells allografted in immunocompetent Balb/c mouse assessed as reduction in tumor growth at 30 mg/kg, po measured on day 24 relative to vehicle-treated control. The series is classed as functional.
For series [7], the system named is CT26. The series can be described thus: Antitumor activity against mouse CT26 cells allografted in po dosed Balb/c nu/nu mouse assessed as tumor growth inhibition. The series is classed as functional, organism-based.
A further series concerns Mus musculus. The series is described as follows: In vivo inhibition of IDO1 in wild type C57BL/6 mouse assessed as reduction in kynurenine levels in plasma at 50 mg/kg, po qd after 8 hrs by LC/MS/MS analysis. The series is classed as functional, organism-based. Put shortly:
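Fed C57BL/6 mice given a single dose; food then removed. At various timepoints, blood taken by cardiac puncture. Plasma diluted 10-fold in water, TCA protein precipitation, then LC/MS/MS for tryptophan, kynurenine (linear 20–10,000 nM kynurenine, 200–100,000 nM tryptophan) and drug, against aqueous standards.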

Series [8] in a line: Half life in cynomolgus monkey at 10 mg/kg, po by LC/MS/MS analysis. The conditions noted are these: in vivo. The series is classed as ADME, organism-based, Macaca fascicularis. An outline of the steps: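 Male cynomolgus monkeys given 4 mg/kg IV (5% DMAC, 40% propylene glycol in saline) or 10 mg/kg orally (0.5% methylcellulose). EDTA plasma collected pre-dose through 24 h. Acetonitrile protein precipitation, then LC/MS/MS quantification, linear 2–10000 nM. PK parameters by standard non-compartmental methods.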

Series [9] in a line: Half life in rat at 5 mg/kg, po by LC/MS/MS analysis. Format: ADME, organism-based. The following applies: in vivo. An outline of the steps: (§1)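 Male rats, 5 mg/kg IV in 10% DMAC/saline or 5 mg/kg oral in 0.5% aqueous methylcellulose. Plasma (EDTA) sampled pre-dose to 24 h. Quantified by acetonitrile precipitation and LC/MS/MS (2–10000 nM range, 0.1 mL). Non-compartmental analysis of concentration–time data.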

The next series relates to Rattus norvegicus. The series is described as follows: AUC in rat at 5 mg/kg, iv or 5 mg/kg, po by LC/MS/MS analysis. Format: ADME, organism-based. The following applies: in vivo. Put shortly:
as §1

Series [10] is described as follows: AUC in mouse CT26 cells allografted immunocompetent Balb/c mouse model at 30 mg/kg, po by LC/MS/MS analysis. Format: ADME, organism-based. The conditions noted are these: in vivo.

T1 sequence (P14902 whole entry): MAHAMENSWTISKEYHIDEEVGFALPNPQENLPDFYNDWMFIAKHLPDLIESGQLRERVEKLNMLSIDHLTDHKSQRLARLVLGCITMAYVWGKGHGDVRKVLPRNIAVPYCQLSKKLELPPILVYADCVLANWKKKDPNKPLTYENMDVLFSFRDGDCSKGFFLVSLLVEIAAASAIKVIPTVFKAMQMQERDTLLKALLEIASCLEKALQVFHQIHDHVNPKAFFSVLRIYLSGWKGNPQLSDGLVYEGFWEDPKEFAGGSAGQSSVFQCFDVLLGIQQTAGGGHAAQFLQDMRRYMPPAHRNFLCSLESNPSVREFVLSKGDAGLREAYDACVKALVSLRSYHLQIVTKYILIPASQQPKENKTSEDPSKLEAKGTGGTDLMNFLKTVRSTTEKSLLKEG

As for `CC(=O)NCCNc1nonc1/C(=N/O)Nc1ccc(F)c(Br)c1`, the IC50 was determined as 17 nM in series [1] and 210 nM in series [4]. Also, the CLH in the series with Liver [2] came out at 33 mL/min/kg; in the series with Liver [5], 15 mL/min/kg. Besides, in [3], the Papp A→B at 2 h, 50 µM is 19 ×10⁻⁶ cm/s. The compound further returned a Fu with Plasma of 4.4%.

For `CCNc1nonc1/C(=N/O)Nc1ccc(F)c(Br)c1`, the IC50 in [1] was 35 nM; in [4], 180 nM. Further, the CLH was above 36.7 mL/min/kg in the series on Liver [2] and 23.3 mL/min/kg in the series with Liver [5].

`CNc1nonc1/C(=N/O)Nc1ccc(F)c(Br)c1`: the IC50 in series [1] was determined as 14 nM; in [4], 100 nM. The CLH in the series on Liver [2] and in the series on Liver [5] was above 36.7 mL/min/kg throughout.

As to `CS(=O)(=O)NCCNc1nonc1C(=NO)Nc1ccc(F)c(Br)c1`, the IC50 is 16 nM in series [1] and 100 nM in series [4]. Besides, the CLH was found to be 25 mL/min/kg with Liver [2] and 12 mL/min/kg in the series with Liver [5]. Besides, in series [3], the Papp A→B at 2 h, 50 µM came out at 24 ×10⁻⁶ cm/s. Also, the Fu with Plasma is on record as 2.4%.

Regarding `Nc1nonc1C(=NO)Nc1ccc(F)c(Cl)c1`, the CLH in the series with Liver [2] and with Liver [5] was above 36.7 mL/min/kg throughout.

For the compound `CN(C)c1nonc1/C(=N/O)Nc1ccc(F)c(Br)c1`, the IC50 in series [1] and in series [4] was above 5000 nM each time. The CLH in the series with Liver [2] and in the series on Liver [5] was above 36.7 mL/min/kg throughout.

For `O/N=C(\Nc1ccc(F)c(Br)c1)c1nonc1NCc1ccccc1`, the values for the IC50 in [1] and in series [4] were 280 nM and 230 nM, respectively. The CLH in the series with Liver [2] is above 36.7 mL/min/kg; in the series on Liver [5] it was 35 mL/min/kg. Moreover, the Fu in the series with Plasma is on record as below 0.5%.

As to `Nc1nonc1C(=Nc1ccc(F)c(Br)c1)NO`, the IC50 turned out to be 10 nM in series [1] and 50 nM in series [4]. Further, the CLH was 23.3 mL/min/kg with Liver [2] and above 36.7 mL/min/kg in the series with Liver [5].

`NS(=O)(=O)NCCNc1nonc1/C(=N/O)Nc1ccc(F)c(Br)c1` [EPACADOSTAT]: the Efficacy with CT26 [6] was determined as 56%. For the same compound, the TGI result in the series on CT26 [7] was “inactive”. Besides, the inhibition result in the series with Mus musculus is “Active”.

On to `COCCNc1nonc1/C(=N/O)Nc1ccc(F)c(Br)c1`, for which the IC50 in series [1] worked out at 100 nM; in [4], 200 nM. The CLH with Liver [2] and in the series with Liver [5] was above 36.7 mL/min/kg throughout. Besides, in series [3], the Papp A→B at 2 h, 50 µM came out at 44 ×10⁻⁶ cm/s. In the series with Plasma, this compound yielded a Fu of 0.9%.

`NCCNc1nonc1/C(=N/O)Nc1ccc(F)c(Br)c1`: the results for the IC50 in series [1] and in series [4] were 98 nM and 290 nM, respectively. Besides, the CLH in the series on Liver [2] was found to be 15 mL/min/kg; in the series on Liver [5], 18.3 mL/min/kg. For the same compound, in series [3], the Papp A→B at 2 h, 50 µM was determined as 1.8 ×10⁻⁶ cm/s. Moreover, in the series with Plasma, the Fu turned out to be 6.1%.

With `OCCNc1nonc1/C(=N/O)Nc1ccc(F)c(Br)c1`, the IC50 in series [1] stood at 22 nM; in [4], 170 nM. Further, the CLH with Liver [2] and in the series with Liver [5] was above 36.7 mL/min/kg throughout. Moreover, the Papp A→B at 2 h, 50 µM in series [3] was 31 ×10⁻⁶ cm/s. Also, the Fu with Plasma was found to be 2.3%.

For the compound `NS(=O)(=O)NCCNc1nonc1C(=NO)Nc1ccc(F)c(Cl)c1`, the Efficacy with CT26 [6] is listed as 13%. Moreover, the half-life is 4 h in series [8] and 2.7 h in series [9]. The IC50 was determined as 11 nM in series [1] and 120 nM in [4]. In addition, the AUC in the series on Rattus norvegicus came out at 3.3 µM·h; in series [10] it was 15.1 µM·h. The CLH in the series on Liver [2] is 13 mL/min/kg; with Liver [5] it was 8.3 mL/min/kg. In series [3], the Papp A→B at 2 h, 50 µM was 4.3 ×10⁻⁶ cm/s. In the series with Plasma, the Fu came to 3.8%.

The IC50 is the point on the concentration scale where inhibition reaches its midpoint. For orientation: half-life means the time in which the quantity being followed falls by half. By AUC is commonly meant the area under the concentration-time curve, a measure of exposure.
